Entries after “also recorded” stand apart in the source; their conditions may differ.
How the values were obtained:
[1] = Biodistribution in athymic nude mice bearing MDA-MB-435 breast cancer xenografts; type: in vivo; details: mouse; for tissue to tissue ratio at 2 h: female, athymic nu/nu, tumor and muscle, iv, total radioactivity; for tissue uptake at 0.5 h / tissue uptake at 2 h: in vivo; for tissue uptake at 0.5 h: 30 min p.i.; for tissue uptake at 2 h: 120 min p.i.
Outline: (§1)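 Female athymic nu/nu mice (4–5 weeks old) received 5 × 10⁶ cells s.c. into both mammary fat pads (MDA-MB-435) or both upper flanks (U87MG) and were used 2–4 weeks later with 0.05–0.4 g tumors. Each got ~2 μCi of HPLC-purified tracer in 0.1 mL saline i.v. via the tail vein. Four mice per time point were killed at 30, 60 and 120 min by pentobarbital overdose. Organs were weighed and γ-counted as %ID/g; T/B values are means ± SD.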

[2] = Biodistribution in athymic nude mice bearing U87MG glioma xenografts; type: in vivo; details: mouse; for tissue to tissue ratio at 0.5 h / tissue to tissue ratio at 2 h: female, athymic nu/nu, iv, total radioactivity; for tissue uptake at 0.5 h / tissue uptake at 2 h: in vivo; for tissue uptake at 0.5 h: 30 min p.i.; for tissue uptake at 2 h: 120 min p.i.
Outline: as §1

tumor-bearing mouse = assay: Blocking experiment; type: in vivo, mice
Outline: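 Tumour-bearing nude mice were given ~2 μCi of the 99mTc-labelled tracer i.v. together with ~350 μg (~14 mg/kg) excess unlabelled cyclic RGD dimer. The blocker was dissolved in the dose solution at 1.75 mg/mL and filtered. Four animals were killed at 1 h p.i. by pentobarbital overdose, and organ %ID/g was compared with unblocked animals at the same time point.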

normal athymic nude mice = assay: Metabolism study; type: in vivo
Outline: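 Two normal athymic nude mice per tracer each received 100–120 μCi i.v. via the tail vein. Urine was collected by manual void at 30 and 120 min, mixed with an equal volume of 20% aqueous acetonitrile, centrifuged at 8,000 rpm and filtered (0.20 μ). Feces collected at 2 h were suspended in 2 mL 20% acetonitrile, vortexed and centrifuged.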

[3] = system: athymic nude mice bearing U87MG glioma xenografts; assay: Biodistribution in athymic nude mice bearing U87MG glioma xenografts; type: in vivo; details: over the 2 h study period
Outline: as §1

[4] = kidney uptake, MDA-MB-435 model
[5] = muscle uptake, MDA-MB-435 model
[6] = tumor uptake, MDA-MB-435 breast tumor
[7] = blood uptake (blood clearance), U87MG model

| SMILES | tissue to tissue ratio at 2 h [1] | tissue uptake at 0.5 h [1, 6] | tissue uptake at 2 h [1, 6] | tissue to tissue ratio at 0.5 h ([2]; tumor and liver) | tissue to tissue ratio at 2 h ([2]; tumor and liver) | tissue to tissue ratio at 0.5 h ([2]; tumor and whole blood) | tissue to tissue ratio at 2 h ([2]; tumor and whole blood) | tissue uptake at 0.5 h ([2]; kidney uptake, U87MG model) | tissue uptake at 2 h ([2]; kidney uptake, U87MG model) | tissue uptake at 0.5 h ([2]; muscle uptake, U87MG model) | tissue uptake at 2 h ([2]; muscle uptake, U87MG model) | tissue uptake at 0.5 h ([2]; tumor uptake, U87MG glioma) | tissue uptake at 2 h ([2]; tumor uptake, U87MG glioma) | further results |
| --- | --- | --- | --- | --- | --- | --- | --- | --- | --- | --- | --- | --- | --- | --- |
| N=C(N)NCCC[C@@H]1NC(=O)[C@H](CCCCNC(=O)CCOCCOCCOCCOCCNC(=O)CC[C@H](NC(=O)c2ccc(NN)nc2)C(=O)NCCOCCOCCOCCOCCC(=O)NCCCC[C@@H]2NC(=O)[C@@H](Cc3ccccc3)NC(=O)[C@H](CC(=O)O)NC(=O)CNC(=O)[C@H](CCCNC(=N)N)NC2=O)NC(=O)[C@@H](Cc2ccccc2)NC(=O)[C@H](CC(=O)O)NC(=O)CNC1=O [^99mTc-2PEG4-dimer, [^99mTc(HYNIC-2PEG4-dimer)(tricine)(TPPTS)], metal not drawn] | 6.52 ± 1.72 | 5.2 ± 1.74 %ID/g | 9.77 ± 2.66 %ID/g | 2.59 ± 0.45 | 3.33 ± 0.64 | 9.63 ± 1.32 | 29.1 ± 8.54 | 20.8 ± 2.32 %ID/g | 10.2 ± 1.37 %ID/g | 2.18 ± 0.37 %ID/g | 1.27 ± 0.2 %ID/g | 11.2 ± 1.96 %ID/g | 8.31 ± 2.31 %ID/g | tissue uptake at 0.5 h [1, 4]: 14.4 ± 4.09 %ID/g; tissue uptake at 2 h [1, 4]: 13.8 ± 5.36 %ID/g; tissue uptake at 0.5 h ([1]; liver uptake, MDA-MB-435 model): 2.97 ± 0.63 %ID/g; tissue uptake at 2 h ([1]; liver uptake, MDA-MB-435 model): 3.27 ± 1.09 %ID/g; tissue uptake at 0.5 h [1, 5]: 1.76 ± 0.56 %ID/g; tissue uptake at 2 h [1, 5]: 1.51 ± 0.35 %ID/g; uptake in the blood and kidneys in the presence of E[c(RGDfK)]2 (tumor-bearing mouse; 60 min p.i., versus without blocking agent): comparable; tumor uptake on co-injection of excess E[c(RGDfK)]2 (tumor-bearing mouse; result in words): partially blocked; metabolic stability during excretion from renal and hepatobiliary routes (normal athymic nude mice; urine and feces over 2 h): high metabolic stability; also recorded: remained intact; also recorded: very high metabolic stability |
| N=C(N)NCCC[C@@H]1NC(=O)[C@H](CCCCNC(=O)CCOCCOCCOCCOCCNC(=O)CC[C@H](NC(=O)CCOCCOCCOCCOCCNC(=O)c2ccc(NN)nc2)C(=O)NCCOCCOCCOCCOCCC(=O)NCCCC[C@@H]2NC(=O)[C@@H](Cc3ccccc3)NC(=O)[C@H](CC(=O)O)NC(=O)CNC(=O)[C@H](CCCNC(=N)N)NC2=O)NC(=O)[C@@H](Cc2ccccc2)NC(=O)[C@H](CC(=O)O)NC(=O)CNC1=O [^99mTc-3PEG4-dimer, [^99mTc(HYNIC-3PEG4-dimer)(tricine)(TPPTS)], metal not drawn] |  |  |  | 2.13 ± 0.87 | 3.49 ± 1.64 | 6.72 ± 2.88 | 48.8 ± 18.7 | 17.6 ± 0.73 %ID/g | 9.89 ± 1.2 %ID/g | 1.45 ± 0.2 %ID/g | 1 ± 0.22 %ID/g | 8.17 ± 0.68 %ID/g | 9.74 ± 3.22 %ID/g | tissue uptake at 0.5 h [2, 7]: 1.02 ± 0.22 %ID/g; tissue uptake at 2 h [2, 7]: 0.17 ± 0.02 %ID/g; tissue uptake at 0.5 h ([2]; liver uptake, U87MG model): 3.14 ± 0.18 %ID/g; tissue uptake at 2 h ([2]; liver uptake, U87MG model): 2.92 ± 0.77 %ID/g; tissue uptake at 2 h ([2]; tumor uptake, U87MG glioma, tumor size 0.5 g – 1.6 g or 500 – 1700 mm^3): 4 to 6 %ID/g; tissue uptake at 2 h ([2]; tumor uptake, U87MG glioma, tumor size <0.05 g or <50 mm^3): 2 to 4 %ID/g; glioma uptake relative to ^99mTc-PEG4-monomer [3]: ~3 ×; metabolism during excretion from the hepatobiliary route (normal athymic nude mice; feces at 120 min p.i.): ~ 30%; metabolic stability during excretion from the renal route (normal athymic nude mice; urine at 30 and 120 min p.i.): remained intact |
| N=C(N)NCCC[C@@H]1NC(=O)[C@H](CCCCNC(=O)CC[C@H](NC(=O)CCOCCOCCOCCOCCNC(=O)c2ccc(NN)nc2)C(=O)NCCCC[C@@H]2NC(=O)[C@@H](Cc3ccccc3)NC(=O)[C@H](CC(=O)O)NC(=O)CNC(=O)[C@H](CCCNC(=N)N)NC2=O)NC(=O)[C@@H](Cc2ccccc2)NC(=O)[C@H](CC(=O)O)NC(=O)CNC1=O [^99mTc-PEG4-dimer, [^99mTc(HYNIC-PEG4-dimer)(tricine)(TPPTS)], metal not drawn, reference compound] | 2.91 ± 0.6 | 3.49 ± 0.62 %ID/g | 3.82 ± 0.54 %ID/g |  |  |  |  |  |  |  |  |  |  |  |
